Source: ChEMBL document CHEMBL3091303, “1,3-Dialkyl-substituted tetrahydropyrimido[1,2-f]purine-2,4-diones as multiple target drugs for the potential treatment of neurodegenerative diseases” (Bioorg Med Chem, 2013)

Key:
[1] = target: T1, Amine oxidase [flavin-containing] B (Homo sapiens, UniProt P27338); experiment: Inhibition of human MAO-B
T1 sequence (P27338 whole entry): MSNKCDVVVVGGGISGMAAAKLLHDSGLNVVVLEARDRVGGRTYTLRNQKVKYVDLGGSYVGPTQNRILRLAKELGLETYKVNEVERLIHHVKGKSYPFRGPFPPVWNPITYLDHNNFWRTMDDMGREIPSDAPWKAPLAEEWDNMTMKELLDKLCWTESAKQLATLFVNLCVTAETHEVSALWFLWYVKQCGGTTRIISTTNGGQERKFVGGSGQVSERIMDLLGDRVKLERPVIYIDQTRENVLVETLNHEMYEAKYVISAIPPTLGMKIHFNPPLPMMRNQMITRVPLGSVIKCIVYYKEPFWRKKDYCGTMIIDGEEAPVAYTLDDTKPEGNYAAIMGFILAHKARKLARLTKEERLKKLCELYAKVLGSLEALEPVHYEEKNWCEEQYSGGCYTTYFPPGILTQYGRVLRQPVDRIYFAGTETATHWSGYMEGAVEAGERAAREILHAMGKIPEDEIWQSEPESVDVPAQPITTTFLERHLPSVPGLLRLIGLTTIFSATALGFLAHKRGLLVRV

[2] = target: T2, MAO-A (amine oxidase [flavin-containing] A) (Homo sapiens, UniProt P21397); experiment: Inhibition of human MAO-A at 10 uM relative to control
T2 sequence (P21397 whole entry): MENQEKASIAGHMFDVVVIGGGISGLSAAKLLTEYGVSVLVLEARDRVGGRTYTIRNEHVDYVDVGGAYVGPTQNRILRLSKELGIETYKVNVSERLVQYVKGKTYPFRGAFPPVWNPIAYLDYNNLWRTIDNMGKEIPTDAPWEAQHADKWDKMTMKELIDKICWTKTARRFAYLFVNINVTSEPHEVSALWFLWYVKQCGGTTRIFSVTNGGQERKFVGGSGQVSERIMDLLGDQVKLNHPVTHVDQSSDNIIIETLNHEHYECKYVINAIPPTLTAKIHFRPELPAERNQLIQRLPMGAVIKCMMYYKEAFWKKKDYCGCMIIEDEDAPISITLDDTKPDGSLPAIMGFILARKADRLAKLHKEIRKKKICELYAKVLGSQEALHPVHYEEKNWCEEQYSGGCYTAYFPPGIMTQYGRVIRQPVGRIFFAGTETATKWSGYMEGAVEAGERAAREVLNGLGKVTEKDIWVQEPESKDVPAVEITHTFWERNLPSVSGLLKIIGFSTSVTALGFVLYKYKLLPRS
In short: (§1)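 Human MAO-A and MAO-B inhibition, screened first at a test concentration of 10 µM.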

[3] = target: T3, Adenosine receptor A1 (Rattus norvegicus) (UniProt P25099); experiment: Displacement of [3H]CCPA from adenosine A1 receptor in rat brain cortex relative to control; type: tissue-based; parameters: concentration or dose not given beside the values; conditions: concentration not given here
T3 sequence (whole entry): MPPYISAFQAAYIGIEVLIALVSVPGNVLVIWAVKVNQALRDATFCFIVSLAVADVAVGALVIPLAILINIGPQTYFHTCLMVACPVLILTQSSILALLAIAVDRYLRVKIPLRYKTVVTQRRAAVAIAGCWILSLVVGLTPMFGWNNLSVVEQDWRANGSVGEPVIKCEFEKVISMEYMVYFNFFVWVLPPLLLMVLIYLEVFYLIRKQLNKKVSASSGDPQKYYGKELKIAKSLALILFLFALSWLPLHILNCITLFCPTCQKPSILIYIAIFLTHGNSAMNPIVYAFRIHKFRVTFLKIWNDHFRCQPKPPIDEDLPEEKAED
In short: (§2)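 Radioligand binding to rat A1 receptors in rat brain cortical membrane preparations. Values are given as Ki, or as % inhibition of radioligand binding at the indicated concentration.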

[4] = target: Adenosine receptor A2a (Rattus norvegicus) (UniProt P30543); experiment: Displacement of [3H]MSX-2 from adenosine A2A receptor in rat brain striatum relative to control; type: tissue-based; parameters: concentration or dose not given beside the values; conditions: concentration not given here
In short: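 Radioligand binding to rat A2A receptors in rat brain striatal membrane preparations, reported as % inhibition of radioligand binding at the indicated concentration.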

[5] = target: T4, Adenosine receptor A2b (Homo sapiens, UniProt P29275); experiment: Displacement of [3H]PSB-603 from human adenosine A2B receptor
T4 sequence (P29275 whole entry): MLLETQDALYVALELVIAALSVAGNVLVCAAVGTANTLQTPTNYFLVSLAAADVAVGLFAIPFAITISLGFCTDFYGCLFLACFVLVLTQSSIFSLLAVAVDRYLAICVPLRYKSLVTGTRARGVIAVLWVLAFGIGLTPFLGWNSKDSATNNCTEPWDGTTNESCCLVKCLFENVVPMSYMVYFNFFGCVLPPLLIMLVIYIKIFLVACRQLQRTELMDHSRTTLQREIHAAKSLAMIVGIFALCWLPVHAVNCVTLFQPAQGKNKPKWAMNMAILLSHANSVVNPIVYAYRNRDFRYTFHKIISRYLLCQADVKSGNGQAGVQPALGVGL

[6] = target: T5, Adenosine receptor A3 (Homo sapiens) (UniProt P0DMS8); experiment: Displacement of [3H]PSB-11 from human adenosine A3 receptor expressed in CHO cells relative to control; type: cell-based; parameters: concentration or dose not given beside the values; conditions: concentration not given here
T5 sequence (whole entry): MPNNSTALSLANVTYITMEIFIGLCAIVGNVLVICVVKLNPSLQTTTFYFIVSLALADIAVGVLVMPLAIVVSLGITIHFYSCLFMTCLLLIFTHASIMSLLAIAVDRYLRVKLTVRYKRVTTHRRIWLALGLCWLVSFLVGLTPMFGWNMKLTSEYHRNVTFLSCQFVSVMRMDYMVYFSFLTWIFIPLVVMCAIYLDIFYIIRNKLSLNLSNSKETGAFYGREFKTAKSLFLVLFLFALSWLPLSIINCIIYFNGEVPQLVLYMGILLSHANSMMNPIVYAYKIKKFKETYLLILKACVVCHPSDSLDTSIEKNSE

[7] = target: T6, Amine oxidase [flavin-containing] A (Homo sapiens, UniProt P21397); experiment: Inhibition of human MAO-A; in short: as §1
T6 sequence (P21397 whole entry): T2 sequence (P21397 whole entry)

[8] = target: T7, MAO-B (amine oxidase [flavin-containing] B) (Homo sapiens, UniProt P27338); experiment: Inhibition of human MAO-B at 10 uM relative to control; in short: as §1
T7 sequence (P27338 whole entry): T1 sequence (P27338 whole entry)

[9] = target: Adenosine receptor A2a (Rattus norvegicus, UniProt P30543); experiment: Displacement of [3H]MSX-2 from adenosine A2A receptor in rat brain striatum; type: tissue-based
[10] = target: T8, Adenosine receptor A1 (Rattus norvegicus, UniProt P25099); experiment: Displacement of [3H]CCPA from adenosine A1 receptor in rat brain cortex; type: tissue-based; in short: as §2
T8 sequence (P25099 whole entry): T3 sequence (whole entry)

[11] = target: T9, Adenosine receptor A3 (Homo sapiens, UniProt P0DMS8); experiment: Displacement of [3H]PSB-11 from human adenosine A3 receptor expressed in CHO cells; type: cell-based
T9 sequence (P0DMS8 whole entry): T5 sequence (whole entry)

[12] = target: T10, Adenosine receptor A2b (Homo sapiens) (UniProt P29275); experiment: Displacement of [3H]PSB-603 from human adenosine A2B receptor relative to control; parameters: concentration or dose not given beside the values; conditions: concentration not given here
T10 sequence (whole entry): T4 sequence (P29275 whole entry)

[13] = target: Adenosine receptor A2a (Homo sapiens, UniProt P29274); experiment: Displacement of [3H]MSX-2 from human adenosine A2A receptor expressed in CHO cells; type: cell-based
In short: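 Radioligand binding to human receptors recombinantly expressed in Chinese hamster ovary (CHO) cells. Results are Ki, or % inhibition of radioligand binding at the indicated concentration.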

Adenosine receptor A2a (Homo sapiens, UniProt P29274), sequence (P29274 whole entry): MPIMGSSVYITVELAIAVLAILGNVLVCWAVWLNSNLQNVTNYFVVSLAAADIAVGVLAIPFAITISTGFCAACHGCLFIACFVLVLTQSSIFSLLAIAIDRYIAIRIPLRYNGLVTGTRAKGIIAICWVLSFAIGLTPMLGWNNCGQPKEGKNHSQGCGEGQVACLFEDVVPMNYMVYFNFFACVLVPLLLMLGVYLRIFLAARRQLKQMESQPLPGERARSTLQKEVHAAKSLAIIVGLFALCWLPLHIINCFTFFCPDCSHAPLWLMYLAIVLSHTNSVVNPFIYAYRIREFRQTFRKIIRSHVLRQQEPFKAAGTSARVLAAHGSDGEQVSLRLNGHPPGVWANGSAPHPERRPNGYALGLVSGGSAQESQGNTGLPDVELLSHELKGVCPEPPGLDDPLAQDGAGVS
Adenosine receptor A2a (Rattus norvegicus), sequence (P30543 whole entry): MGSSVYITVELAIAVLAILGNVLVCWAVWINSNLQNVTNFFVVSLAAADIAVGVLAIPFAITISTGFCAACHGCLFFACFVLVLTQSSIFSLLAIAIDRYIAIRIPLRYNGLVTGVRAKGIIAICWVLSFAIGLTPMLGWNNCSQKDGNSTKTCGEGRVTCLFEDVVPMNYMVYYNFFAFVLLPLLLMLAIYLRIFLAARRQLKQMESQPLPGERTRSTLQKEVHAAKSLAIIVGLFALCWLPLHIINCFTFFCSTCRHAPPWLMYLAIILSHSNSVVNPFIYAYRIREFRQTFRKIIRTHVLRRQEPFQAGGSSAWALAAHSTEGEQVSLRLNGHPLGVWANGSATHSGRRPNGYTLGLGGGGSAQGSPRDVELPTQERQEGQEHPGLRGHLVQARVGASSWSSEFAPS
Adenosine receptor A2a (Rattus norvegicus, UniProt P30543), sequence (P30543 whole entry): as above

| Structure (SMILES) | IC50 [1] [µM] | inhibition at 10 µM [2] [%] | inhibition [3] [%] | inhibition [4] [%] | Ki [5] [µM] | inhibition [6] [%] | IC50 [7] [µM] | inhibition at 10 µM [8] [%] | Ki [9] [µM] | Ki [10] [µM] | Ki [11] [µM] | inhibition [12] [%] | Ki [13] [µM] |
| --- | --- | --- | --- | --- | --- | --- | --- | --- | --- | --- | --- | --- | --- |
| Cn1c(=O)c2c(nc3n2CCCN3CC(=O)N2CCN(c3ccccc3)CC2)n(C)c1=O | 10 | 1 | 3 | 40 | > 1 | 32 | > 10 | 40 | > 10 | > 1.5 | > 10 |  |  |
| COc1ccc(CN2CCN(C(=O)CN3CCCn4c3nc3c4c(=O)n(C)c(=O)n3C)CC2)cc1 | > 10 |  | 0 | 41 | > 1 | 15 |  | 30 | > 10 | > 1.5 | > 10 | -8 |  |
| CCCn1c(=O)c2c(nc3n2CCCN3CCC(=O)N2CCN(Cc3ccc(Cl)cc3)CC2)n(CCC)c1=O | 3.6 | 1 | 8 | 40 | > 1 | 23 | > 10 |  | > 10 | > 1.5 | > 1 | -4 |  |
| CCCn1c(=O)c2c(nc3n2CCCN3CC(=O)N2CCN(c3ccc(Cl)cc3)CC2)n(CCC)c1=O | 10 | -2 | 19 | 36 | > 1 |  | > 10 | 52 | > 10 | > 1.5 | 0.762 | 7 |  |
| CCCn1c(=O)c2c(nc3n2CCCN3CCC(=O)N2CCN(c3ccccc3)CC2)n(CCC)c1=O | > 10 |  | 5 | 14 | > 1 | 21 |  | 30 | > 10 | > 1.5 | > 1 | -5 |  |
| CCCn1c(=O)c2c(nc3n2CCCN3CC(=O)N2CCN(Cc3ccc(OC)cc3)CC2)n(CCC)c1=O | > 10 |  | 18 | 33 | > 1 |  |  | 30 | > 10 | > 1.5 | 1.6 | 4 |  |
| CCCn1c(=O)c2c(nc3n2CCCN3CC(=O)N2CCN(c3ccccc3)CC2)n(CCC)c1=O | 10 |  | 18 | 27 | > 1 |  |  | 46 | > 10 | > 1.5 | 2.45 | 6 |  |
| Cn1c(=O)c2c(nc3n2CCCN3c2cc(Cl)cc(Cl)c2)n(C)c1=O | > 10 |  | 21 |  | > 1 | 21 |  | 58 | 5.54 | > 10 | > 10 | 11 | 4.61 |
| C#CCn1c(=O)c2c(nc3n2CCCN3C2CCN(Cc3ccccc3)CC2)n(C)c1=O | > 10 |  | 32 |  | > 1 | 3 |  | 22 | 2.47 | > 10 | > 1 | -2 | 0.628 |
| CCn1c(=O)c2c(nc3n2CCCN3CCN2CCCCC2)n(CC)c1=O | > 10 |  |  | 44 | > 0.3 | 13 |  | 34 | > 10 | 1.07 | > 1 | 2 |  |
| Cn1c(=O)c2c(nc3n2CCCN3CC(=O)N2CCN(Cc3ccc(C(F)(F)F)cc3)CC2)n(C)c1=O | 3.48 | 6 | 2 | 27 | > 1 | 36 | > 10 |  | > 10 | > 1.5 | > 10 | 2 |  |
| CCn1c(=O)c2c(nc3n2CCCN3CCc2ccc(OC)cc2)n(CC)c1=O | 4.76 | 2 | 20 |  | > 1 |  | > 10 |  | 0.624 | > 10 | 6.32 | 29 | 2.53 |
